Results as given in ChEMBL document CHEMBL1156795, “Rational design of 5-phenyl-3-isoxazolecarboxylic acid ethyl esters as growth inhibitors of Mycobacterium tuberculosis. a potent and selective series for further drug development” (J Med Chem, 2010).
Converted amounts (≈) assume the structure as drawn. The source made the active and inactive calls. No cut-off for these calls is given here.

Columns and labels:
[1] = tested on: Mycobacterium tuberculosis; assay: Antimycobacterial activity against Mycobacterium tuberculosis H37Rv expressing pFCA-luxAB after 10 days by low-oxygen recovery assay; assay type: functional; settings: 240 h
How it was run: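 Low oxygen recovery assay (LORA): a luminescence-based read-out of activity against non-replicating Mtb under oxygen-deprived conditions. MIC averaged over two to three independent experiments.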

[2] = tested on: Mycobacterium tuberculosis; assay: Antimycobacterial activity against Mycobacterium tuberculosis H37Rv after […] by microplate alamar; assay type: functional
How it was run: (§1)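 Microplate Alamar blue assay (MABA) on Mtb H37Rv. MIC reported as the average of two to three independent experiments.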

[3] = tested on: Mycobacterium tuberculosis; assay: Antimycobacterial activity against Mycobacterium tuberculosis H37Rv; assay type: functional; how it was run: as §1
Vero = assay: (§2) Cytotoxicity against african green monkey Vero cells after 72 hrs; assay type: cell-based, Chlorocebus sabaeus; settings: Chlorocebus sabaeus, Vero, 72 h
[4] = as §2; assay type: cell-based, Chlorocebus sabaeus; settings: chlorocebus sabaeus, Vero cells; read-out: MIC
Toxoplasma gondii = assay: Antimicrobial activity against Toxoplasma gondii; assay type: functional, organism-based
Staphylococcus aureus = assay: Antimicrobial activity against Staphylococcus aureus; assay type: functional
Escherichia coli = assay: Antimicrobial activity against Escherichia coli; assay type: functional
[5] = tested on: Mycolicibacterium smegmatis; assay: Antimicrobial activity against Mycobacterium smegmatis; assay type: functional
Candida albicans = assay: Antimicrobial activity against Candida albicans; assay type: functional

Compound | MIC [1] | MIC [2] | IC50 (Vero) | other results
CCOC(=O)c1cc(-c2ccccc2NC(=O)c2ccccc2)on1 | > 128 µM | > 128 µM | – | –
OC(c1cc(C(F)(F)F)nc2c(C(F)(F)F)cccc12)C1CCCCN1 (stereo not drawn) [MEFLOQUINE] | – | – | – | MIC [3]: 13 µM (≈ 4.92 µg/mL)
CCOC(=O)c1cc(-c2cccc(NCc3cccc(C(F)(F)F)c3)c2)on1 | 15.3 µM (≈ 5.97 µg/mL) | 1.1 µM (≈ 0.429 µg/mL) | > 128 µM | –
CCOC(=O)c1cc(-c2cccc(OCc3ccc(F)cc3F)c2)on1 | 15.7 µM (≈ 5.64 µg/mL) | 1 µM (≈ 0.359 µg/mL) | > 128 µM | –
CCOC(=O)c1cc(-c2ccc(C(O)c3cccc(OC)c3)cc2)on1 (stereo not drawn) | 23.9 µM (≈ 8.45 µg/mL) | 2.8 µM (≈ 0.989 µg/mL) | – | –
CCOC(=O)c1cc(-c2cccc(OCc3cc(F)ccc3F)c2)on1 | 23.7 µM (≈ 8.52 µg/mL) | 0.9 µM (≈ 0.323 µg/mL) | > 128 µM | –
NNC(=O)c1ccncc1 [ISONIAZID] | > 128 µM | 0.5 µM (≈ 0.0686 µg/mL) | – | MCC at 72 h [4]: > 128 µM
CCOC(=O)c1cc(-c2cccc(OCc3cccc(C(=O)N4CCOCC4)c3)c2)on1 | > 128 µM | > 128 µM | > 128 µM | –
CCOC(=O)c1cc(-c2cccc(OCc3cccc(Br)c3)c2)on1 | 12.7 µM (≈ 5.11 µg/mL) | 0.8 µM (≈ 0.322 µg/mL) | > 128 µM | –
CCOC(=O)c1cc(-c2cccc(Oc3cccc(C(F)(F)F)c3)c2)on1 | 10.5 µM (≈ 3.96 µg/mL) | 1 µM (≈ 0.377 µg/mL) | > 128 µM | –
CCOC(=O)c1cc(-c2cccc(OCc3cccc(Cl)c3)c2)on1 | 10.8 µM (≈ 3.86 µg/mL) | 1 µM (≈ 0.358 µg/mL) | > 128 µM | –
CCOC(=O)c1cc(-c2cccc(Oc3cc(C(F)(F)F)nc4ccccc34)c2)on1 | – | – | – | MIC [3]: 0.95 µM (≈ 0.407 µg/mL)
CCOC(=O)c1cc(-c2cccc(OCc3cccc(F)c3)c2)on1 | 18.9 µM (≈ 6.45 µg/mL) | 0.8 µM (≈ 0.273 µg/mL) | > 128 µM | –
CCOC(=O)c1cc(-c2cccc(OCc3cccc(OC)c3)c2)on1 | 26.7 µM (≈ 9.44 µg/mL) | 2.1 µM (≈ 0.742 µg/mL) | > 128 µM | –
CCOC(=O)c1cc(-c2cccc(NC(=O)c3cccc(C(F)(F)F)c3)c2)on1 | 28.3 µM (≈ 11.4 µg/mL) | 1.4 µM (≈ 0.566 µg/mL) | > 128 µM | –
CCOC(=O)c1cc(-c2cccc(OCc3ccc(F)cc3)c2)on1 | 24 µM (≈ 8.19 µg/mL) | 1.8 µM (≈ 0.614 µg/mL) | – | –
CCOC(=O)c1cc(-c2cccc(OCC(=O)N3CCOCC3)c2)on1 | 48.9 µM (≈ 17.6 µg/mL) | 13.8 µM (≈ 4.97 µg/mL) | – | –
CCOC(=O)c1cc(-c2ccc(NCc3cccc(C(F)(F)F)c3)cc2)on1 | 6.3 µM (≈ 2.46 µg/mL) | 0.6 µM (≈ 0.234 µg/mL) | > 128 µM | –
CCOC(=O)c1cc(-c2cccc(OCc3cc(F)ccc3Cl)c2)on1 | 15.1 µM (≈ 5.67 µg/mL) | 0.9 µM (≈ 0.338 µg/mL) | – | –
CCOC(=O)c1cc(COc2cc(C(F)(F)F)nc3c(C(F)(F)F)cccc23)on1 | – | – | – | MIC [3]: 0.9 µM (≈ 0.391 µg/mL)
O=[N+]([O-])c1cn2c(n1)OC[C@@H](OCc1ccc(OC(F)(F)F)cc1)C2 [PRETOMANID] | 3.8 µM (≈ 1.37 µg/mL) | 0.3 µM (≈ 0.108 µg/mL) | – | –
CCOC(=O)c1cc(/C=C/c2cccc(C(F)(F)F)c2)on1 | – | – | – | MIC [3]: 0.73 µM (≈ 0.227 µg/mL)
CCOC(=O)c1cc(-c2cccc(OCc3cccc([N+](=O)[O-])c3)c2)on1 | 8.7 µM (≈ 3.2 µg/mL) | 0.6 µM (≈ 0.221 µg/mL) | > 128 µM | –

Compound | MIC [1] | MIC [2] | IC50 (Vero) | other results
CCOC(=O)c1cc(-c2cccc(OCc3ccccc3[N+](=O)[O-])c2)on1 | 25.8 µM (≈ 9.5 µg/mL) | 1.5 µM (≈ 0.553 µg/mL) | > 128 µM | –
CCOC(=O)c1cc(-c2cccc(OCc3cccc(C(F)(F)F)c3)c2)on1 | 8 µM (≈ 3.13 µg/mL) | 0.6 µM (≈ 0.235 µg/mL) | > 128 µM | Activity (Toxoplasma gondii): inactive; MIC (Staphylococcus aureus): > 100 µM; MIC (Escherichia coli): > 100 µM; MIC [5]: > 100 µM; MIC (Candida albicans): > 100 µM
CCOC(=O)c1cc(-c2cccc(OCc3c(F)ccc(F)c3F)c2)on1 | 10.9 µM (≈ 4.11 µg/mL) | 1 µM (≈ 0.377 µg/mL) | – | –
CCOC(=O)c1cc(-c2cccc(OCc3ccccc3F)c2)on1 | 19.1 µM (≈ 6.52 µg/mL) | 1.1 µM (≈ 0.375 µg/mL) | – | –
CCOC(=O)c1cc(-c2cccc(OCc3cccc(N)c3)c2)on1 | 25.8 µM (≈ 8.73 µg/mL) | 1.5 µM (≈ 0.508 µg/mL) | > 128 µM | –
CCOC(=O)c1cc(-c2cccc(OCc3ccc(F)c(F)c3)c2)on1 | 19.2 µM (≈ 6.9 µg/mL) | 0.6 µM (≈ 0.216 µg/mL) | > 128 µM | –
CCOC(=O)c1cc(-c2cccc(OCc3cccc(C)c3)c2)on1 | 14.9 µM (≈ 5.03 µg/mL) | 1.2 µM (≈ 0.405 µg/mL) | > 128 µM | –
CCOC(=O)c1cc(-c2cccc(OCc3ccccc3C(F)(F)F)c2)on1 | 34.8 µM (≈ 13.6 µg/mL) | 1.5 µM (≈ 0.587 µg/mL) | > 128 µM | –
CCOC(=O)c1cc(-c2cccc(OCc3ccccc3Cl)c2)on1 | 10.1 µM (≈ 3.61 µg/mL) | 0.9 µM (≈ 0.322 µg/mL) | > 128 µM | –
CCOC(=O)c1cc(-c2cccc(OCc3cccc(C#N)c3)c2)on1 | 26.5 µM (≈ 9.23 µg/mL) | 0.6 µM (≈ 0.209 µg/mL) | > 128 µM | –
CCOC(=O)c1cc(-c2cccc(O)c2)on1 | 114 µM (≈ 26.6 µg/mL) | 7.3 µM (≈ 1.7 µg/mL) | – | –
CCOC(=O)c1cc(-c2cccc(OCc3cccc(F)c3F)c2)on1 | 26.8 µM (≈ 9.63 µg/mL) | 1.6 µM (≈ 0.575 µg/mL) | > 128 µM | –
CCOC(=O)c1cc(-c2cccc(OCc3ccc(Cl)c(Cl)c3)c2)on1 | 10.6 µM (≈ 4.16 µg/mL) | 2.7 µM (≈ 1.06 µg/mL) | – | –
CCOC(=O)c1cc(-c2cccc(OCc3c(F)cccc3F)c2)on1 | 12.8 µM (≈ 4.6 µg/mL) | 1.2 µM (≈ 0.431 µg/mL) | > 128 µM | –
CCOC(=O)c1cc(-c2cccc(OCc3cc(F)cc(F)c3)c2)on1 | 16.6 µM (≈ 5.96 µg/mL) | 4.4 µM (≈ 1.58 µg/mL) | > 128 µM | –
CCOC(=O)c1ccc(COc2cccc(-c3cc(C(=O)OCC)no3)c2)cc1 | 32.7 µM (≈ 12.9 µg/mL) | 0.4 µM (≈ 0.158 µg/mL) | > 128 µM | –
CCOC(=O)c1cc(-c2cccc(OCc3ccccc3)c2)on1 | 41.5 µM (≈ 13.4 µg/mL) | 1.2 µM (≈ 0.388 µg/mL) | > 128 µM | –
CCOC(=O)c1cc(-c2cccc(OCc3ccc(F)c(F)c3)c2)[nH]n1 | > 128 µM | 32 µM (≈ 11.5 µg/mL) | – | –
CCOC(=O)c1cc(-c2cccc(OCc3ccc(F)c(F)c3F)c2)on1 | 12.6 µM (≈ 4.75 µg/mL) | 0.9 µM (≈ 0.34 µg/mL) | > 128 µM | –
CCOC(=O)c1cc(-c2cccc(OCc3cccc(OC(F)(F)F)c3)c2)on1 | 13.1 µM (≈ 5.34 µg/mL) | 0.7 µM (≈ 0.285 µg/mL) | 101 µM | –
CCOC(=O)c1cc(-c2cccc(OCc3ccc(C(F)(F)F)cc3)c2)on1 | 11.8 µM (≈ 4.62 µg/mL) | 0.4 µM (≈ 0.157 µg/mL) | > 128 µM | –
CO[C@H]1/C=C/O[C@@]2(C)Oc3c(C)c(O)c4c(O)c(c(/C=N/N5CCN(C)CC5)c(O)c4c3C2=O)NC(=O)/C(C)=C\C=C\[C@H](C)[C@H](O)[C@@H](C)[C@@H](O)[C@@H](C)[C@H](OC(C)=O)[C@@H]1C [RIFAMPIN] | 1.9 µM (≈ 1.56 µg/mL) | 0.1 µM (≈ 0.0823 µg/mL) | – | –
CCOC(=O)c1cc(-c2cccc(OCc3cccc(C(F)(F)F)c3F)c2)on1 | 7 µM (≈ 2.87 µg/mL) | 0.6 µM (≈ 0.246 µg/mL) | > 128 µM | –
